The term Ki denotes a measure of affinity in units of concentration, obtained from inhibition or displacement.

We go through five molecules from ChEMBL document CHEMBL3351639, “Fluorinated analogues of marsanidine, a highly α2-AR/imidazoline I1 binding site-selective hypotensive agent. Synthesis and biological activities” (Eur J Med Chem, 2014).

One assay has as its system Rattus norvegicus. Nature of the assay: Hypotensive activity in anesthetized Wistar rat assessed as time required for maximal reduction in mean arterial blood pressure at 0.1 mg/kg, iv. The class given is functional. In a few lines:
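Male Wistar rats (200–290 g) anaesthetized with thiopental 70 mg/kg i.p., maintained at 30 µg/kg/min; body temperature 36–37 °C. Carotid catheter recorded MAP and HR; jugular catheter for infusion. After 40 min of saline/thiopental infusion (1.2 ml/h), 0.1 mg/kg given as i.v. bolus (time 0). Signals sampled at 100 Hz. Maximal change from time 0 over 60 min, and its time, recorded. Saline vehicle control; n = 4–5.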

Assay [1] deals with T1, Adrenergic receptor alpha-1 (Rattus norvegicus, UniProt P15823+P23944+P43140).
T1 sequence (P15823 whole entry): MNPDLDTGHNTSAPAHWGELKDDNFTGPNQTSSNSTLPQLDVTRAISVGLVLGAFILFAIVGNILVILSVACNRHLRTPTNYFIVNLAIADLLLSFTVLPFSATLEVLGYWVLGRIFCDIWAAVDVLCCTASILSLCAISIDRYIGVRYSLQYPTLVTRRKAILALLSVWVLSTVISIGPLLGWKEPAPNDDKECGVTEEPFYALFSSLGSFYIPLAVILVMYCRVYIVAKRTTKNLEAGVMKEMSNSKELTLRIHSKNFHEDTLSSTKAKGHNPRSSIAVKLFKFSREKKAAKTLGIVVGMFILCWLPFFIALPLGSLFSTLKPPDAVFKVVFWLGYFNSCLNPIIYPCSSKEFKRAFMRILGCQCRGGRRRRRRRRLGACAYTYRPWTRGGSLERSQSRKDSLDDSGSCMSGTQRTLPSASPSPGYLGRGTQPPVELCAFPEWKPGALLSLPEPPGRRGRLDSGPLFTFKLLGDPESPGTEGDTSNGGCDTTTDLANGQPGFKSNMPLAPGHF
T1 sequence (P23944 whole entry): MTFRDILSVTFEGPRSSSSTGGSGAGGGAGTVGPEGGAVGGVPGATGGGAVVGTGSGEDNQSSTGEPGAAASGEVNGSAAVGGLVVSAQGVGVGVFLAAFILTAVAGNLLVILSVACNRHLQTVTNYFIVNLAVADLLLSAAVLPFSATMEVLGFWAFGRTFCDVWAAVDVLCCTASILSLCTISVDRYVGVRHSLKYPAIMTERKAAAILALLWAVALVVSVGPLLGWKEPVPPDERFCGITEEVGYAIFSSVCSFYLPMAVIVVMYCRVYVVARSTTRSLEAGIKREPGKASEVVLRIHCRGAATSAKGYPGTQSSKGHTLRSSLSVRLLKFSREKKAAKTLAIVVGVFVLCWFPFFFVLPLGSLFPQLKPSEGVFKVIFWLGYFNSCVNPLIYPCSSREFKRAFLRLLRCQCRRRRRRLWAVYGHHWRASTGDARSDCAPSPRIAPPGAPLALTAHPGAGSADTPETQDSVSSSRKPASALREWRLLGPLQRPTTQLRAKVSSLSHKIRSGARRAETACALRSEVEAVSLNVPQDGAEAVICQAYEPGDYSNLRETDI
T1 sequence (P43140 whole entry): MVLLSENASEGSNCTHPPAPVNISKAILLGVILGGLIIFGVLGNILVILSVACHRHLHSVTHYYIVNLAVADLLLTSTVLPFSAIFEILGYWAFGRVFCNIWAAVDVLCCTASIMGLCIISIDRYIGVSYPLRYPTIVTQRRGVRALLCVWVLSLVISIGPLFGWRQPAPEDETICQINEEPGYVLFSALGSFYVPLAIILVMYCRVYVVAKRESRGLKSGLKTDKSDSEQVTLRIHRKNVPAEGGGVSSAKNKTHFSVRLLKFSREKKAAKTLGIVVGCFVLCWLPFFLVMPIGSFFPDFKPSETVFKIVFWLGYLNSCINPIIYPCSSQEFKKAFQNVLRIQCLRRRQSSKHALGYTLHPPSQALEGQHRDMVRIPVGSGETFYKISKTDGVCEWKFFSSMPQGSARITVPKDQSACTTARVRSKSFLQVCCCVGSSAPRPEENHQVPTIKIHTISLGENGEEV
Nature of the assay: Displacement of [3H]prazosin from alpha1-adrenoceptor in Sprague-Dawley rat brain membranes after 45 mins by liquid scintillation counting. The class given is cell membranes, Membrane. An outline of the steps: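 Crude P2 membranes from brains of male Sprague-Dawley rats (250–280 g), 0.2–0.3 mg protein. Radioligand 1 nM [3H]RX821002 (α2) or [3H]prazosin (α1); 11 concentrations of compound, 0.1 nM–100 µM. Non-specific binding: 10 µM rauwolscine (α2) or 10 µM phenylephrine (α1). Triplicate incubation, RT, 45 min. PEI-soaked glass-fibre filtration, then scintillation counting. Ki by Cheng-Prusoff; 3–4 experiments, or one for low-affinity compounds.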
Background: Displacement assays read how much labelled ligand stays bound in the presence of the test substance.

Assay [2] concerns the target T2, Alpha-2A adrenergic receptor (Homo sapiens, UniProt P08913).
T2 sequence (P08913 whole entry): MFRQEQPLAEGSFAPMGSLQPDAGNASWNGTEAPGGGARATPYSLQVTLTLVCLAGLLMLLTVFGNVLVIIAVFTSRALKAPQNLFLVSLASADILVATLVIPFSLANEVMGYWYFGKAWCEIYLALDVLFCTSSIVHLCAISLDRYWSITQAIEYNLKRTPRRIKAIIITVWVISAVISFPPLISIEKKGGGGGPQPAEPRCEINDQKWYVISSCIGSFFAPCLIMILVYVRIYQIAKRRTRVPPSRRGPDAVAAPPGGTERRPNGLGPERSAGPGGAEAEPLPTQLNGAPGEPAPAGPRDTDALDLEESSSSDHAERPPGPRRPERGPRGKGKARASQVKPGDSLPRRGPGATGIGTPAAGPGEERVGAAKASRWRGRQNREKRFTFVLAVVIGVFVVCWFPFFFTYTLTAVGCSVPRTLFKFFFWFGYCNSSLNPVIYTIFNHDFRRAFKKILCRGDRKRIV
Nature of the assay: Displacement of [3H]RS-79948-197 from human alpha2A adrenoceptor expressed in CHO-K1 cells after 45 mins by liquid scintillation counting. The assay is classed as cell-based. An outline of the steps: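 Membranes from CHO-K1 cells stably expressing each human α2-AR subtype (6–10 µg protein). Used 0.2 nM [3H]RS-79948-197 and 8 serial dilutions of competitor in 50 mM potassium phosphate, pH 7.4. Non-specific binding defined with 100 µM oxymetazoline. Filtration, then scintillation counting. Run in duplicate, at least 3 repeats. One-site nonlinear fit; IC50 converted to Ki by Cheng-Prusoff.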

On to `Fc1ccc2cnn(CC3=NCCN3)c2c1`, for which the Time in the assay on Rattus norvegicus was determined as 36 min. Besides, in assay [1], the Ki came to 518.3 nM.
As for `Fc1ccc2c(cnn2CC2=NCCN2)c1`, in the assay with Rattus norvegicus, the Time was 40 min. The molecule also had a Ki in assay [1] of 476.3 nM.
As to `Fc1ccc2cnn(N=C3NCCN3)c2c1`, in the assay with Rattus norvegicus, the Time worked out at 35 min. Further, the Ki in assay [1] was found to be 918.3 nM; in assay [2] it was 33 nM.
For the molecule `Fc1cccc2cnn(N=C3NCCN3)c12`, the Time in the assay on Rattus norvegicus is on record as 33 min. The inhibition constant Ki came out at 1625 nM in assay [1] and 65 nM in assay [2].
As to `Fc1ccc2c(cnn2N=C2NCCN2)c1`, in the assay on Rattus norvegicus, the Time amounted to 11 min. In addition, the Ki in assay [1] is listed as 2320 nM.
